Reference: ChEMBL document CHEMBL1134502, “Aromatic quinolinecarboxamides as selective, orally active antibody production inhibitors for prevention of acute xenograft rejection” (J Med Chem, 2001)

Legend:
Jurkat = assay: In vitro inhibition of Jurkat cell proliferation.; format: functional, cell-based; conditions: Homo sapiens
Outline: (§1)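 Murine B-cells stimulated with TNP-LPS (T-cell-independent type 1) were read for antibody production, the mouse MLR for T-cell activity, and Jurkat proliferation for cytotoxicity. Values are IC50 ± SE in µM, the mean of at least four independent determinations.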

Mus musculus [1] = species: Mus musculus; assay: In vitro T-cell immunosuppressive activity in the mouse mixed lymphocyte reaction (MLR); format: functional; outline: as §1
Mus musculus [2] = assay: In vivo inhibition of TNP-specific immunoglobulin G production at 10 mg/kg/day oral administration.; format: functional
Outline: (§2)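 OF1 mice were immunized iv with TNP-LPS and dosed on day 0 plus the three following days (four doses). The sc vehicle was polyethoxylated castor oil/EtOH; the po vehicle was Labrafil/EtOH/corn oil. Mice were bled on day 6, and serum DNP-specific IgM or IgG was titred by ELISA on DNP-BSA plates at a defined OD405.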

Mus musculus [3] = assay: In vivo inhibition of TNP-specific immunoglobulin G production at 3 mg/kg/day subcutaneous administration.; format: functional; conditions: sc; outline: as §2
Mus musculus [4] = assay: In vivo inhibition of TNP-specific immunoglobulin G production at 30 mg/kg/day subcutaneous administration.; format: functional; conditions: sc; outline: as §2
Mus musculus [5] = assay: In vivo inhibition of TNP-specific immunoglobulin G production at 50 mg/kg/day subcutaneous administration.; format: functional; conditions: sc; outline: as §2
Mus musculus [6] = assay: In vivo inhibition of TNP-specific immunoglobulin M production at 10 mg/kg/day, po; format: functional; outline: as §2
Mus musculus [7] = assay: In vivo inhibition of TNP-specific immunoglobulin M production at 3 mg/kg/day, sc; format: functional; conditions: route subcutaneous; outline: as §2
Mus musculus [8] = assay: In vivo inhibition of TNP-specific immunoglobulin M production at 30 mg/kg/day, sc; format: functional; conditions: route subcutaneous; outline: as §2
Mus musculus [9] = assay: In vivo inhibition of TNP-specific immunoglobulin M production at 50 mg/kg/day, sc; format: functional; conditions: route subcutaneous; outline: as §2
Mus musculus [10] = assay: Survival period of mice in days after xenotransplantation and for a dose of 3 mg/kg (Histology = antibody-mediated rejection).; format: functional
Mus musculus [11] = assay: Survival period of mice in days after xenotransplantation and for a dose of 30 mg/kg (Histology = antibody-mediated rejection, Chronic rejection).; format: functional
Mus musculus [12] = assay: Survival period of mice in days after xenotransplantation and for a dose of 50 mg/kg (Histology = no antibody-mediated rejection).; format: functional
[13] = In vitro inhibition of Ab formation from trinitrophenyl-lipopolysaccharide (TNP-LPS) B-cells.; format: functional; conditions: Mus musculus; outline: as §1

| Compound | IC50 (Jurkat) | IC50 (Mus musculus [1]) | inhibition in vivo at 10 mg/kg/day (Mus musculus [2]) | inhibition in vivo at 3 mg/kg/day (Mus musculus [3]) | inhibition in vivo at 30 mg/kg/day (Mus musculus [4]) | inhibition in vivo at 50 mg/kg/day (Mus musculus [5]) | inhibition in vivo at 10 mg/kg/day (Mus musculus [6]) | inhibition in vivo at 3 mg/kg/day (Mus musculus [7]) | inhibition in vivo at 30 mg/kg/day (Mus musculus [8]) | inhibition in vivo at 50 mg/kg/day (Mus musculus [9]) | Survival (Mus musculus [10]) | Survival (Mus musculus [11]) | Survival (Mus musculus [12]) | IC50 [13] |
| --- | --- | --- | --- | --- | --- | --- | --- | --- | --- | --- | --- | --- | --- | --- |
| C/C=C/C[C@@H](C)[C@@H](O)[C@H]1C(=O)N[C@@H](CC)C(=O)N(C)CC(=O)N(C)[C@@H](CC(C)C)C(=O)N[C@@H](C(C)C)C(=O)N(C)[C@@H](CC(C)C)C(=O)N[C@@H](C)C(=O)N[C@H](C)C(=O)N(C)[C@@H](CC(C)C)C(=O)N(C)[C@@H](CC(C)C)C(=O)N(C)[C@@H](C(C)C)C(=O)N1C [CYCLOSPORINE] | > 10 µM |  |  |  |  |  |  |  |  |  |  |  |  |  |
| Cc1oncc1C(=O)Nc1ccc(C(F)(F)F)cc1 [LEFLUNOMIDE] | 34.6 µM | 11.4 µM | < 0% | < 0% | 39% | 85% | 5% | < 0% | 37% | 71% | 7 days | >7 days | >28 days | 5.1 µM |
